An excerpt weighted towards active compounds, which were near 2.5% of everything screened.
TRPC4 inh: inhibitors of mouse TRPC4 channel, primary screen, Fluo4 calcium, HEK293 TRPC4beta/mu-opioid cells; Short transient receptor potential channel 4 (Mus musculus), Q9QUQ5; DAMGO-evoked Fluo4 calcium flux; hits give low values; B-score at 10 µM; actives 0.39% (n = 300,000);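 active = B-score over 3 SD under the library average, no early fluorescence shift, positive overall ratio signal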
Target sequence (Q9QUQ5 whole entry, looked up): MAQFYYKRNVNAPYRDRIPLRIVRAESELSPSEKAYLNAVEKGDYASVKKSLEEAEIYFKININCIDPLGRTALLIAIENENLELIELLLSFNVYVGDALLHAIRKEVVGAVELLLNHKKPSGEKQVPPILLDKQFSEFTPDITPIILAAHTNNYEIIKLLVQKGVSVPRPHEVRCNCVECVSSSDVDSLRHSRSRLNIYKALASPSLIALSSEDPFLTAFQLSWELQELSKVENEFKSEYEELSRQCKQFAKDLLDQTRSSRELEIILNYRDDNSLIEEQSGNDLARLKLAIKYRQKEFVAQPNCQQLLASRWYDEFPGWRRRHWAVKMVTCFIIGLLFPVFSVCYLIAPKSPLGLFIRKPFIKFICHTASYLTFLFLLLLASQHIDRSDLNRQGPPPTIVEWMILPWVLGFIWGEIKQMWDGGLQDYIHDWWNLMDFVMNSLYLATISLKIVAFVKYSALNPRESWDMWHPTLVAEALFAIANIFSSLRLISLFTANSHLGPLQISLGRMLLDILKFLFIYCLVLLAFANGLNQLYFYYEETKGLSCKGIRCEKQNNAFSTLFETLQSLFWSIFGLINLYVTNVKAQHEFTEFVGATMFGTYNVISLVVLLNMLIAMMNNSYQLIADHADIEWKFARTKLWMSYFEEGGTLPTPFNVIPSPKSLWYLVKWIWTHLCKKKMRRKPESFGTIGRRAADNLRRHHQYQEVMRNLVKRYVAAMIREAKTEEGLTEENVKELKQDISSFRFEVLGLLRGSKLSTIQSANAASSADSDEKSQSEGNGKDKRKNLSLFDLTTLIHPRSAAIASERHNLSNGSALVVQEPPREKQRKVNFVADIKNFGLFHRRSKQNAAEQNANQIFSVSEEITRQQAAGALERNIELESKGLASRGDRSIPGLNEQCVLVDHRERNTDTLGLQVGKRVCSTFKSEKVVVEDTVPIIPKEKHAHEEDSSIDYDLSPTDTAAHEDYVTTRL
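Assay system: HEK293 cells with stable TRPC4beta plus mu-opioid receptor expression; Probe or stimulus: DAMGO in two steps, submaximal then maximal; Dosing: single-point compound dosing; Measured by: Fluo4 calcium-dye fluorescence, kinetic read; Read-out basis: B score from integrated Fluo4 fluorescence ratio.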
TRPC4 act: activators of mouse TRPC4 channel, primary screen, Fluo4 calcium, HEK293 TRPC4beta/mu-opioid cells; Short transient receptor potential channel 4 (Mus musculus), Q9QUQ5; Fluo4 calcium fluorescence; hits give high values; B-score at 10 µM; actives 0.49% (n = 310,000); AID 2237, 2010;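 active = B-score above 5 SD of library B-scores, and initial fluorescence ratio not above library mean plus 5 SD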;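 also: positive B-score marks a calcium rise read as TRPC4 activation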
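Assay system – TRPC4beta and mu-opioid receptor HEK293 stable cells · Measured by – Fluo4 fluorescence, kinetic · Schedule – dye loading 45 min room temperature, 110 s kinetic read · Read-out – B-scored integrated calcium fluorescence ratio · Controls – buffer and maximal DAMGO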
TRPC6 inhibitor: mouse TRPC6 channel inhibitors, primary screen, cell-based, HEK293, membrane potential dye | Short transient receptor potential channel 6 (Mus musculus), Q61143 | ACh-evoked depolarization; hits give low values | B-score at 10 µM | actives 1.1% (n = 310,000) | AID 2553, 2010;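 active = B-score under library mean minus 3 SD, initial fluorescence not abnormally high, positive integrated signal ratio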;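 also: B-score derived from integrated fluorescence ratio over the kinetic read; more negative B-score means stronger inhibition of depolarization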
TRPC4 potent: positive allosteric modulators of TRPC4, primary screen, cell-based, mouse TRPC4beta, HEK293 mu-opioid, Fluo-4 calcium | Short transient receptor potential channel 4 (Mus musculus), Q9QUQ5 | DAMGO EC20, Fluo-4 Ca2+ flux; hits give high values | B-score at 10 µM | actives 0.42% (n = 310,000);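 active = B-score of calcium response area above 5 SD of library B-scores, with initial fluorescence ratio within 5 SD of library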;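 also: B-score of integrated fluorescence ratio over time as area under calcium response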
TRPC6 activator: mouse TRPC6 channel activators, primary screen, cell-based, HEK293, membrane potential dye; AID 2550, 2010; actives 0.13% (n = 310,000); Short transient receptor potential channel 6 (Mus musculus), Q61143; HEK293-TRPC6 membrane potential dye fluorescence; hits give high values; B-score at 10 µM;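 active = B-score of the integrated fluorescence ratio above library mean plus 3 SD, and starting fluorescence ratio within library mean plus 5 SD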;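 also: higher score means more depolarization so channel activation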
Platelet DG rel: inhibitors of platelet dense granule secretion, primary screen, cell-based, MLPCN, human platelets | human platelet-rich plasma, SFLLRN dense granule ATP release, luminescence | inhibition, %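 (compounds screened at 7.5 µM in platelet-rich plasma)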 | actives 0.22% (n = 300,000) | AID 1663, 2009;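 active = mean replicate score, as percent of positive control, at or above 50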
TRPC4 spec 2: second check of whether TRPC6 inhibitors also affect mouse TRPC4; shares compounds with TRPC6 inhibitor; HEK293 TRPC4/MOR, membrane potential dye fluorescence; channel activated by saturating DAMGO dose; inhibition, % at 10 µM; actives 42% (n = 920); AID 2776;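 active = compounds whose fluorescence signal differed from control wells by over 3 SD, either direction, in both duplicate plates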
TRPC4 spec: mouse TRPC4 modulation by TRPC6 hits, confirmation, selectivity assay for TRPC6 inhibitor project, cell-based, HEK293 TRPC4/mu-opioid, membrane potential dye; shares compounds with TRPC6 inhibitor; membrane potential fluorescence; activity change, negative = inhibition, % at 10 µM; actives 61% (n = 920);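 active = rise or fall in signal beyond 3 SD of buffer-only wells in both replicate plates, either sign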;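 also: integrated kinetic ratio of fluorescence range over baseline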
HEK293 MPD ctr 2-1: nonspecific membrane potential effects, parental HEK293, confirmation, counter-screen for TRPC6 inhibitor project, cell-based, second counter screen. parental HEK293 membrane potential dye fluorescence; maximal acetylcholine challenge after compound addition. actives 31% (n = 920). signal change vs control, % at 10 µM. shares compounds with TRPC6 inhibitor;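 active = membrane potential signal moving either way by over 3 SD of the maximum-effect control, in both duplicate plates, meaning non-specific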
HEK293 MPD ctr-1: membrane potential modulation in parental HEK293, confirmation, counter-screen for TRPC6 inhibitor project, cell-based. shares compounds with TRPC6 inhibitor. parental HEK293 membrane potential dye fluorescence. membrane potential signal change, % at 10 µM. actives 60% (n = 920). AID 2780, 2010;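 active = membrane potential signal shifting up or down by more than 3 SD of buffer-only wells, on both duplicate plates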
HEK293 MPD ctr-2: parental HEK293 membrane potential modulation, confirmation, counter-screen for TRPC6 modulator project, cell-based | shares compounds with TRPC6 inhibitor | membrane potential dye fluorescence | membrane potential signal change, % at 10 µM | actives 51% (n = 2,400) | AID 488924, 2010;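 active = membrane potential signal moves up or down beyond 5 SD from buffer-only wells, on both duplicate plates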
HEK293 MPD ctr 2-2: second counter-screen for TRPC6 modulators: effect in parental HEK293 cells; shares compounds with TRPC6 inhibitor; membrane potential dye fluorescence; after compound, maximal acetylcholine stimulation; inhibition, % at 10 µM; actives 14% (n = 2,400);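 active = membrane potential signal drops by more than 5 SD from the mean control signal, in both duplicate plates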;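 also: plate controls were acetylcholine ECmax control wells for no effect and buffer only wells for full effect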
TRPC4 ctr mod: TRPC4 modulation by TRPC6 hit compounds, confirmation, selectivity assay for TRPC6 modulator project, cell-based, HEK293 TRPC4/mu-opioid, membrane potential dye, mouse. shares compounds with TRPC6 inhibitor. actives 69% (n = 2,400). percent change from control (negative = decrease, positive = increase), % at 10 µM. membrane potential fluorescence. AID 488927, 2010;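 active = membrane potential signal moved up or down beyond 5 SD of buffer control wells, in both duplicate plates, actives on both sides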;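 also: plate controls were assay buffer wells for no effect and DAMGO maximal-effect wells for full effect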
TRPC4 ctr inh 2: second selectivity test of TRPC6 modulators against mouse TRPC4; shares compounds with TRPC6 inhibitor; HEK293 TRPC4/mu-opioid, membrane potential dye fluorescence; stimulated with maximal-effect DAMGO; inhibition, % at 10 µM; actives 55% (n = 2,400); AID 488928;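 active = drop in membrane potential signal beyond 5 SD of the control wells in both duplicate plates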;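 also: TRPC4 counter screen for TRPC6 hits run under conditions tuned for TRPC6 not TRPC4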
TRPC6 inh conf: mouse TRPC6 channel inhibitors, confirmation, HEK293 cells, membrane potential dye, duplicate | shares compounds with TRPC6 inhibitor | ACh-evoked depolarization | inhibition, % at 10 µM | actives 43% (n = 3,300);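 active = fluorescence ratio falls more than 5 SD below the full-stimulation control mean, in both duplicate runs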;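 also: integrated fluorescence ratio of peak minus minimum over baseline after agonist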
TRPC6 act conf: mouse TRPC6 channel activators, confirmation, HEK293 cells, membrane potential dye, duplicate. shares compounds with TRPC6 inhibitor. actives 11% (n = 2,800). activation, % at 10 µM. HEK293-TRPC6 membrane potential dye fluorescence, FDSS. AID 488961, 2010;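 active = ratio signal rise beyond 5 SD above unstimulated control wells' mean, seen in both duplicate runs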;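 also: plate controls were buffer EC0 wells for no effect and acetylcholine ECmax response for full effect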
An asterisk follows results filed as active; i = inactive; u = inconclusive; x = not tested or not shown.

SMILES	TRPC4 inh	TRPC4 act	TRPC6 inhibitor	TRPC4 potent	TRPC6 activator	Platelet DG rel	HEK293 MPD ctr-2	HEK293 MPD ctr 2-2	TRPC4 ctr mod	TRPC4 ctr inh 2	TRPC6 inh conf	TRPC6 act conf	others
CN1CCCc2cc(C=O)ccc21	i	i	-7.91*	i	i	-3.1	x	x	x	x	i	i	TRPC4 spec 2=i;TRPC4 spec=-8.7%*;HEK293 MPD ctr 2-1=i;HEK293 MPD ctr-1=i
Fc1ccccc1NC(=S)NN(Cc1ccccc1)c1ccccc1	i	i	i	i	i	-11.7	x	x	x	x	x	x
CCOc1cc(/C=C(/C#N)C(=O)Nc2ccc(O)cc2)cc(Br)c1O	i	43*	-9.71*	i	27.9*	8.7	831.0%*	193.5%*	114.0%*	29.0%*	i	177.0%*
O=C(O)Cc1sc(-c2ccccc2Cl)nc1-c1ccccc1	i	i	-6.18*	i	i	4.3	i	i	i	i	i	i
CC1CN(C(=O)CSc2nnc(-c3ccccc3)o2)CC(C)O1 (stereo unspecified)	i	i	i	i	i	-2.3	x	x	x	x	x	x
COc1ccc(CN2C(=O)CCCc3ccccc32)cc1	i	i	-5.67*	i	i	-2.5	i	i	i	i	i	i
CC(Nc1nc(-c2ccccc2)nc2ccccc12)c1ccccc1 (stereo unspecified)	i	i	-7.28*	i	i	-0.1	x	x	x	x	i	i	TRPC4 spec 2=i;TRPC4 spec=-9.5%*;HEK293 MPD ctr 2-1=i;HEK293 MPD ctr-1=i
CCOC(=O)c1[nH]ncc1CN1CCCC(C(=O)c2ccc(SC)cc2)C1 (stereo unspecified)	i	i	-5.65*	i	i	1.5	i	i	11.0%*	30.5%*	i	x
CCN1CCN(c2nc3c(c(=O)[nH]c(=O)n3C)n2CCCSc2ncccn2)CC1	i	i	-5.41*	i	i	-1.1	-188.5%*	i	-22.0%*	46.5%*	i	i
Cc1cc(N2CCN(C)CC2)nc(N2CCOCC2)n1	i	i	-5.71*	i	i	2.4	-246.0%*	i	-44.5%*	31.0%*	i	i
CCOC(=O)c1ccc(-n2c(C)nc3ccc(Br)cc3c2=O)cc1	i	i	i	i	i	-1.4	x	x	x	x	x	x
CN1CCN(c2ccc(Cl)cc2NC(=O)c2ccc(=O)n(C)n2)CC1	i	i	-9.02*	i	i	4.9	-340.0%*	67.5%*	-59.0%*	54.0%*	52.0%*	i
COC(=O)CSc1ccsc1C(=O)O	i	i	i	i	i	2.8	x	x	x	x	x	x
CCOc1cc2[nH]c(=S)n(CCC(=O)NCc3ccco3)c(=O)c2cc1OCC	i	i	i	i	i	u	x	x	x	x	x	x
Cc1cccc(Nc2cc(C)nc3ccccc23)c1	i	i	-6.03*	i	i	4.5	-139.5%*	59.5%*	-26.0%*	73.0%*	66.0%*	i
O=C1/C(=C/c2ccccc2)SC(=S)N1N1C(=O)C2CC2C1=O (stereo unspecified)	i	i	-8.75*	i	i	-13.6	x	x	x	x	i	i	TRPC4 spec 2=i;TRPC4 spec=i;HEK293 MPD ctr 2-1=i;HEK293 MPD ctr-1=i
COc1cccc(-c2nc(-c3ccc(Br)o3)no2)c1	i	i	i	i	i	13.9	x	x	x	x	x	x
CC(C)c1ccc2c(c1)C(N1CCNCC1)Cc1ccc(F)cc1S2 (stereo unspecified)	i	i	i	i	i	1.3	x	x	x	x	x	x
Cc1ccc(NC(=O)CS(=O)c2ccccc2N)c(C)c1 (stereo unspecified)	i	i	i	i	i	6.4	x	x	x	x	x	x
Cc1c(C(O)CN2CCN(Cc3ccc4c(c3)OCO4)CC2)c2ccccc2n1C (stereo unspecified)	i	i	-5.12*	i	i	2.0	i	i	11.0%*	88.5%*	55.0%*	i
O=C(O)CCN1C(=O)/C(=C\c2ccncc2)SC1=S	i	i	i	i	i	-2.2	x	x	x	x	x	x

Screening results (PubChem BioAssay)
